Source: PubChem (Johns Hopkins Ion Channel Center)
In the library only some 3.8% were active in any assay of this set; here they are far more common.
KCNQ1 act: potentiates or activates the human KCNQ1 potassium channel; CHO-K1 KCNQ1, thallium flux FluxOR fluorescence; active compounds read high; B-score at 10 µM; 310,000 compounds, 0.35% hits; AID 2648;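 active = fluorescence ratio B-score, a plate-corrected score, at least three library SD, with initial intensity B-score within 5 SD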
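Medium – assay buffer, equal DMSO in all wells · Material – CHO-K1 cell line with stable KCNQ1 potassium channel expression · Signal – kinetic FluxOR thallium fluorescence, 10-s 1-Hz baseline, 110-s post-stimulus read · Compound – single concentration per compound, DMSO matched to controls · Schedule – 37 °C overnight plating, 90-min dark dye load, 20-min compound pretreatment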
KCNQ1 inh: human KCNQ1 channel inhibition | P51787 | CHO-K1 KCNQ1, FluxOR thallium flux fluorescence; active compounds read high | B-score at 10 µM | 310,000 compounds, 1.3% hits;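 active = compounds whose thallium flux B-score, printed positive for inhibition, exceeds three library SD while starting fluorescence stays within three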;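 note: channel opened by potassium depolarization with thallium stimulus after 20 min compound exposure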
Kir21 inh: inhibitors of mouse Kir2.1 inward-rectifier potassium channel; AID 1672; P35561; 310,000 compounds, 0.85% hits; HEK293-Kir2.1, FluxOR thallium flux fluorescence; active compounds read low; B-score at 10 µM;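 active = fluorescence ratio B-score at or below minus 3 SD of library scores, with starting-brightness B-score within 2 SD, cut at about -4.2 in these data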;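 note: channel flux triggered by added potassium and thallium sulfate stimulus; B-score of peak minus minimum fluorescence over baseline after thallium stimulus; more negative B-score means stronger Kir2.1 block with less thallium influx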
Target sequence (P35561 whole entry, looked up): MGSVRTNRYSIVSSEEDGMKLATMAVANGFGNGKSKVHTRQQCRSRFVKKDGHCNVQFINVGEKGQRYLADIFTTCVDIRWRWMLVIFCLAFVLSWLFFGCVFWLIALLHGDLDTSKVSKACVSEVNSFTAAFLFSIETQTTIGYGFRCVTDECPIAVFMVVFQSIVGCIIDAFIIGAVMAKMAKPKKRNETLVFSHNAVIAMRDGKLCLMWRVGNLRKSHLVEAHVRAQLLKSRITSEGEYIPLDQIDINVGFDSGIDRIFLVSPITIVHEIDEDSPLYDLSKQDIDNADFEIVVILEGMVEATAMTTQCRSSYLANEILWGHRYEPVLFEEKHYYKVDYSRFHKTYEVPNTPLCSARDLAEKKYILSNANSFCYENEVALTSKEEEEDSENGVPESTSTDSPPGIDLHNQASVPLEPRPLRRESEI
KCNK3 inh: human KCNK3 channel inhibition, primary screen | O14649 | CHO-KCNK3 thallium flux, FluxOR fluorescence; active compounds read low | B-score at 10 µM | 340,000 compounds, 0.84% hits | AID 602410;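 active = B-score under library mean minus 4 SD, starting fluorescence ratio at most library mean plus 5 SD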;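 note: more negative B-score means stronger inhibition of thallium flux through KCNK3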
KCNK9 inh: inhibitors of human KCNK9 two-pore domain potassium channel. Q9NPC2. HEK293 KCNK9, FluxOR thallium flux fluorescence; active compounds read low. B-score at 10 µM. 310,000 compounds, 1.2% hits;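 active = ratio B-score over 3 SD below the library mean, with starting fluorescence within 5 SD of its mean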;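 note: negative B-score means less thallium flux so channel inhibition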
hERG rescue: hERG (human) protection from proarrhythmic block. CHO-hERG, FluxOR thallium flux, dofetilide IC70 present. 310,000 compounds, 0.51% hits. activation (rescue from dofetilide block), less the hit threshold, % at 10 µM. Q12809;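 active = activation above the mean of controls blocked by dofetilide plus 5 SD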;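 note: thallium influx through hERG after potassium depolarization seen as dye fluorescence rise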
KCNK9 block conf: human KCNK9 inhibitor confirmation; shares compounds with KCNK9 inh; HEK293 KCNK9 cells, FluxOR thallium flux fluorescence; inhibition, % at 10 µM; 4,900 compounds, 43% hits; AID 492992;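 active = thallium signal inhibited by more than 5 SD of the compound-free buffer control wells, on both duplicate plates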;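 note: 0% = assay buffer control wells without compound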
Kir2-1 spec: selectivity of KCNK9 modulators against mouse Kir2.1; shares compounds with KCNK9 inh; Kir2.1 cells, FluxOR thallium flux fluorescence; inhibition, % at 10 µM; 4,900 compounds, 4% hits;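 active = thallium signal drop more than 5 SD beyond the mean of the no-compound control wells, seen in both duplicate plates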;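 note: signal is fluorescence rise after thallium addition divided by baseline fluorescence; plate controls were assay buffer only for no effect and full block by chlorpromazine control for full effect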
KCNK9 uninduced: second check of KCNK9 modulator effects in non-induced HEK293 cells. 4,900 compounds, 40% hits. inhibition, % at 10 µM. shares compounds with KCNK9 inh. FluxOR thallium flux;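 active = thallium signal drop beyond 5 SD of the untreated control mean, on both duplicate plates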;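 note: plate controls were buffer only IC0 wells for no effect and SID17386958 at its maximal inhibitory level for full effect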
The depositor's hits bear a star; i = inactive; nt = no result shown.

SMILES | KCNQ1 act | KCNQ1 inh | Kir21 inh | KCNK3 inh | KCNK9 inh | hERG rescue | KCNK9 block conf | Kir2-1 spec | KCNK9 uninduced
CCOC(=O)c1cc2c(=O)n3ccccc3nc2n(CC(C)C)c1=NC(=O)c1ccco1 | i | i | -0.25 | i | i | -12.2 | nt | nt | nt
O=C(c1cccs1)N1N=C(c2ccc(O)cc2)CC1c1ccccc1 (stereo not drawn) | i | i | -0.01 | i | i | -3.8 | nt | nt | nt
C[C@H](NC(=O)c1nc[nH]c1C(=O)N[C@@H](CCCCNC(=O)OC(C)(C)C)C(=O)OC(C)(C)C)c1ccccc1 | i | i | -0.23 | i | -11.2* | -8.8 | i | i | 29.0%*
CCCOc1ccc(S(=O)(=O)n2cc(F)c(=O)[nH]c2=O)cc1 | i | i | 2.03 | i | i | -8.7 | nt | nt | nt
Cc1cccc(OCC(=O)N2CCCc3ccccc32)c1 | i | i | -0.61 | i | i | -7.7 | nt | nt | nt
Cc1cn(C2CCCO2)c(=O)nc1N (stereo not drawn) | nt | nt | nt | i | nt | nt | nt | nt | nt
Cc1cccc(Nc2nc(NCc3ccco3)nc(N)c2[N+](=O)[O-])c1 | i | i | 0.32 | i | i | -8.8 | nt | nt | nt
COC(=O)c1ccc(COc2ccccc2/C=C(\C#N)C(=O)Nc2c(C)cccc2C)cc1 | i | i | -0.01 | i | -13.2* | -12.8 | 76.0%* | i | 34.0%*
O=C(NCC1CC1)C1(C(F)(F)F)CC(CCc2ccccc2)CCCO1 (stereo not drawn) | i | i | 1.13 | i | i | -8.2 | i | i | i
Cc1cccc(OCC(=O)NC2CCCc3ccccc32)c1C (stereo not drawn) | i | i | 0.94 | i | i | -3.5 | nt | nt | nt
Cc1ccc(C(C)n2cc(C(=O)NCc3ccccn3)nn2)cc1 (stereo not drawn) | i | i | 0.17 | i | i | -9.0 | nt | nt | nt
CCOC(=O)N1CCN(S(=O)(=O)c2ccc3c(c2)NC(=O)CO3)CC1 | nt | nt | nt | i | nt | nt | nt | nt | nt
Clc1cccc(Cl)c1CN1CCN(c2ncccn2)CC1 | i | i | -0.31 | i | i | -5.7 | nt | nt | nt
COc1cccc(OC)c1OCCCN1CCC(Cc2ccccc2)CC1 | i | i | -1.35 | i | i | -10.2 | i | i | i
O=C(OCC(=O)N(CCc1ccccc1)Cc1ccccc1)c1cccc(O)c1 | i | i | -2.31 | i | i | -3.9 | nt | nt | nt
CCN(C(=O)COc1cc(=O)n(C)c2ccccc12)c1cccc(Cl)c1 | i | i | -1.97 | i | i | -10.1 | i | i | i
CC(C)C(=O)Nc1cccc(C(=O)NCCc2ccc(S(N)(=O)=O)cc2)c1 | i | i | -0.28 | i | i | -10.1 | nt | nt | nt
CN(C)CCNC(NC(=O)c1cccs1)C(Cl)(Cl)Cl (stereo not drawn) | i | i | 1.82 | i | i | -8.1 | nt | nt | nt
Cc1ccc(S(=O)(=O)N(C)C)cc1NC(=O)CSc1nc2ccccc2c(=O)n1CC1CCCO1 (stereo not drawn) | i | i | -1.06 | i | i | -14.3 | nt | nt | nt
Cc1nn(S(=O)(=O)c2ccccc2)c(C)c1Sc1ccc([N+](=O)[O-])cc1 | i | i | 0.23 | i | i | -11.4 | nt | nt | nt
CCOc1ccccc1-n1c(SCC(=O)Nc2nccs2)nnc1-c1ccoc1C | i | i | 0.53 | i | -8.7* | -11.1 | 47.0%* | i | 25.5%*
